Reference: ChEMBL document CHEMBL1134531, “Peptide analogues of a subdominant epitope expressed in ebv-associated tumors: synthesis and immunological activity” (J Med Chem, 2001)
Residues, ends and D or L forms follow the SMILES beside them. *: point of attachment. X3 = OC[C@H]1O[C@H](*)[C@H](O)[C@H](O)[C@@H]1O

How the values were obtained:
[1] = Half life to evaluate susceptibility to enzymatic hydrolysis by incubating at 37 degree C in human plasma; assay type: ADME
How it was run: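 Peptide (5 mg in acetonitrile/H₂O 1:1, 50 μL) mixed into 0.5 mL heparinized human plasma and incubated at 37 °C for up to 360 min. Ethanol added to stop the reaction, then centrifugation and RP-HPLC of the supernatant. Half-life obtained by least-squares linear regression of log nonapeptide concentration against time, with at least five time points.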

[2] = Half life to evaluate susceptibility to enzymatic hydrolysis by incubating at 37 degree C in culture medium.; assay type: ADME
How it was run: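 Peptide (5 mg in acetonitrile/H₂O 1:1, 50 μL) added to 0.5 mL RPMI containing 10% fetal calf serum and incubated at 37 °C for up to 360 min. Reaction stopped with ethanol and centrifuged, then supernatant analysed by RP-HPLC. T1/2 taken from a least-squares linear regression of log nonapeptide concentration versus time, using at least five points.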

Compound | half-life [1] [h] | half-life [2] [h]
CSCC[C@H](NC(=O)[C@@H](NC(=O)[C@H](CC(C)C)NC(=O)[C@H](CC(C)C)NC(=O)CNC(=O)[C@H](C)NC(=O)[C@H](CC(C)C)NC(=O)[C@@H](N)Cc1ccc(O)cc1)[C@@H](C)O)C(=O)N(CC(=O)O)C(C)C (HELM PEPTIDE1{Y.L.A.G.L.L.T.M.[CC(C)N(CC(=O)O)[*:1]]}$$$$V2.0) | > 6 | > 6
H-YLAGLLTMV-NH2 | 0.657 | > 6
CSCC[C@@H](NC(=O)[C@@H](NC(=O)[C@H](CC(C)C)NC(=O)[C@H](CC(C)C)NC(=O)CNC(=O)[C@H](C)NC(=O)[C@H](CC(C)C)NC(=O)[C@@H](N)Cc1ccc(O)cc1)[C@@H](C)O)C(=O)N[C@H](C(=O)O)C(C)C | 0.597 | > 6
CSCC[C@H](NC(=O)[C@@H](NC(=O)[C@H](CC(C)C)NC(=O)[C@H](CC(C)C)NC(=O)CNC(=O)[C@H](C)NC(=O)[C@H](CC(C)C)NC(=O)[C@@H](N)Cc1ccc(O)cc1)[C@@H](C)O)C(=O)N[C@@H](C(=O)O)C(C)C | 4.53 | > 6
CSCC[C@H](NC(=O)[C@@H](NC(=O)[C@H](CC(C)C)NC(=O)[C@H](CC(C)C)NC(=O)CNC(=O)[C@H](C)NC(=O)[C@H](CC(C)C)NC(=O)[C@@H](N)Cc1ccc(O)cc1)[C@@H](C)O)C(=O)N[C@H](C(=O)O)C(C)C | 0.212 | 1.37
CSCC[C@H](NC(=O)[C@@H](NC(=O)[C@H](CC(C)C)NC(=O)[C@H](CC(C)C)NC(=O)CNC(=O)[C@H](C)NC(=O)[C@H](CC(C)C)NC(=O)[C@@H](N)Cc1ccc(O)cc1)[C@@H](C)O[C@H]1O[C@H](CO)[C@@H](O)[C@@H](O)[C@H]1O)C(=O)N[C@H](C(=O)O)C(C)C (H-YLAGLLT(X3)MV-OH) | 1.01 | > 6
CSCC[C@H](NC(=O)[C@@H](NC(=O)[C@H](CC(C)C)NC(=O)[C@H](CC(C)C)NC(=O)CNC(=O)[C@H](C)NC(=O)[C@H](CC(C)C)NC(=O)[C@@H](N)Cc1ccc(O)cc1)[C@@H](C)O)C(=O)N(C)[C@H](C(=O)O)C(C)C (HELM PEPTIDE1{Y.L.A.G.L.L.T.M.[meV]}$$$$V2.0) | > 6 | > 6
CSCC[C@H](NC(=O)[C@@H](NC(=O)[C@H](CC(C)C)NC(=O)[C@H](CC(C)C)NC(=O)CNC(=O)[C@H](C)NC(=O)[C@H](CC(C)C)NC(=O)[C@@H](N)Cc1ccc(O)cc1)[C@@H](C)O)C(=O)N[C@H](CO)C(C)C (HELM PEPTIDE1{Y.L.A.G.L.L.T.M.[CC(C)[C@@H](CO)N[*:1]]}$$$$V2.0) | 1.66 | > 6
CSCC[C@@H](CN[C@H](C(=O)O)C(C)C)NC(=O)[C@@H](NC(=O)[C@H](CC(C)C)NC(=O)[C@H](CC(C)C)NC(=O)CNC(=O)[C@H](C)NC(=O)[C@H](CC(C)C)NC(=O)[C@@H](N)Cc1ccc(O)cc1)[C@@H](C)O (HELM PEPTIDE1{Y.L.A.G.L.L.T.[CSCC[C@@H](CN[C@H](C(=O)O)C(C)C)N[*:1]]}$$$$V2.0) | 5.07 | > 6
CC(C)C[C@H](NC(=O)CNC(=O)[C@H](C)NC(=O)[C@H](CC(C)C)NC(=O)[C@@H](N)Cc1ccc(O)cc1)C(=O)N[C@@H](CC(C)C)C(=O)N[C@H](C(=O)N[C@@H](CC[S+](C)[O-])C(=O)N[C@H](C(=O)O)C(C)C)[C@@H](C)O (some centres not stated) (HELM PEPTIDE1{Y.L.A.G.L.L.T.[CS(=O)CC[C@H](N[*:1])C(=O)[*:2]].V}$$$$V2.0) | 0.522 | 1.56
CSCCN(CC(=O)N[C@H](C(=O)O)C(C)C)C(=O)[C@@H](NC(=O)[C@H](CC(C)C)NC(=O)[C@H](CC(C)C)NC(=O)CNC(=O)[C@H](C)NC(=O)[C@H](CC(C)C)NC(=O)[C@@H](N)Cc1ccc(O)cc1)[C@@H](C)O (HELM PEPTIDE1{Y.L.A.G.L.L.T.[CSCCN(CC(=O)[*:2])[*:1]].V}$$$$V2.0) | 0.86 | > 6
